We go through two compounds from ChEMBL document CHEMBL4715754, “Slowing down fat digestion and absorption by an oxadiazolone inhibitor targeting selectively gastric lipolysis” (2016).

Test [1] deals with T1, Pancreatic triacylglycerol lipase (Homo sapiens) (UniProt P16233).
T1 sequence (whole entry): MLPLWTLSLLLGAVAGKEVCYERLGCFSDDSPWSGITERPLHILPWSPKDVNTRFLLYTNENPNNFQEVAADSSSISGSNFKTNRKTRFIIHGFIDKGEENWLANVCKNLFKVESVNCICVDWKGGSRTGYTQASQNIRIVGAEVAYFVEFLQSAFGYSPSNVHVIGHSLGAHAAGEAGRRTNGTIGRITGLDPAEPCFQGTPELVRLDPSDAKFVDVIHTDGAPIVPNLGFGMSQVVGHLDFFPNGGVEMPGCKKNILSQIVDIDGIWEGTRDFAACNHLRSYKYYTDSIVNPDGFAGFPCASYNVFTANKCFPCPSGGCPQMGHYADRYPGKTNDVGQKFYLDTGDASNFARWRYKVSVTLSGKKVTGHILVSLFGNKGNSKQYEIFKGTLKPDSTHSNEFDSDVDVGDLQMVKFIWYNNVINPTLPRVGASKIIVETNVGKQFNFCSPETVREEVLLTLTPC
Kind of test: Inhibition of human pancreatic lipase at 400:1 molar excess compound concentration preincubated for 30 mins at 25 degreeC relative to control. Put shortly: (§1)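 Pancreatic lipase from human pancreatic juice (54 µg/mL HPL stock) or porcine pancreatic extract (32 µg/mL PPL stock) was held in 10 mM MES pH 7.0, 150 mM NaCl. It was pre-incubated with inhibitor from DMSO stock for 30 min at 25 °C with 4 mM NaTDC at varied molar excess. Residual activity was read by pH-stat on tributyrin at 37 °C, pH 8.0, with 2 mM CaCl₂ and 4 mM NaTDC. x_I50 was taken from residual activity; DMSO-only controls were run.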

The target of test [2] is T2, Pancreatic triacylglycerol lipase (Sus scrofa) (UniProt P00591).
T2 sequence (whole entry): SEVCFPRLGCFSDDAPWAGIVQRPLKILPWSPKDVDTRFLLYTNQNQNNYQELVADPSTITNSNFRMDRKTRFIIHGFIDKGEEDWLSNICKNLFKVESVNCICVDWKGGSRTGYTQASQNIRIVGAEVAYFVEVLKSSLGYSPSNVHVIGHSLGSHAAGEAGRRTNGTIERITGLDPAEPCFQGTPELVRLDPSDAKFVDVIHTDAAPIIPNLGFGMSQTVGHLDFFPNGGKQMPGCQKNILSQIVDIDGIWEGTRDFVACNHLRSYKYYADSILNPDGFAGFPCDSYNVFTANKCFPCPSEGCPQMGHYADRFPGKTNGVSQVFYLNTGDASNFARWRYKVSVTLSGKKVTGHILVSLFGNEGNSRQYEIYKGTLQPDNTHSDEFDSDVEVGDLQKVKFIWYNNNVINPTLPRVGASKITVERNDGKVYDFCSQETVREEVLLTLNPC
The test can be described thus: Inhibition of porcine pancreatic lipase at 4.1 mg/ml under duodenal phase at pH 6.5 using liquid test meal measured after 30 to 90 mins relative to control. The note with it: time 30-90 min.

The species entered for test [3] is Homo sapiens. The test can be described thus: Inhibition of human pancreatic carboxylesterase preincubated for 1 hr at 25 degreeC.
The target of test [4] is T2, Pancreatic triacylglycerol lipase (Sus scrofa). Kind of test: Inhibition of porcine pancreatic lipase preincubated for 30 mins at 25 degreeC. Put shortly: as §1
The target in test [5] is T3, Gastric triacylglycerol lipase (Canis lupus familiaris) (UniProt P80035).
T3 sequence (whole entry): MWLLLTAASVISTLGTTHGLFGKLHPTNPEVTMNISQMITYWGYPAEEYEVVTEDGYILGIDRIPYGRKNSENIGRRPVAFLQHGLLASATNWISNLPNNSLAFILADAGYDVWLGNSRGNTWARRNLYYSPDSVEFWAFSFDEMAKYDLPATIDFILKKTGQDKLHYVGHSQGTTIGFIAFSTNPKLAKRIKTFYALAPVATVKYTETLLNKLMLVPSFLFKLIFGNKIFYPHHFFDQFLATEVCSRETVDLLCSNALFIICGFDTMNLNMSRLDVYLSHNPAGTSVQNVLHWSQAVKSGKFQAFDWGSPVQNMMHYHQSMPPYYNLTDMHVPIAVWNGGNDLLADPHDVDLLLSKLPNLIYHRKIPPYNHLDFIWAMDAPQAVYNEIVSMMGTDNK
The test can be described thus: Inhibition of recombinant dog gastric lipase at 4.1 mg/ml under gastric phase at pH 5.5 using liquid test meal measured up to 30 mins relative to control. The conditions noted are these: time min <=30. Put shortly:
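Gastric phase: 15 mL liquid or solid test meal (506 mg TAG) premixed with 734 µL of 4.1 mg/mL DMSO stock (2.94 mg, 7.262 µmol), then DGL to 17 µg/mL final, pH 5.5, 37 °C, stirred. Samples at 1, 15, 29 min; residual DGL activity by pH-stat; lipolysis level from TLC-FID of lipid extracts. DMSO-only controls; n = 3.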

Test [6] concerns the target T2, Pancreatic triacylglycerol lipase (Sus scrofa). Kind of test: Inhibition of porcine pancreatic lipase assessed as lipolysis level at 4.1 mg/ml under duodenal phase at pH 6.5 using liquid test meal measured at 90 mins (reference value: 63.6 +/- 2.6 %). On the set-up: scale not given: the % may be the effect or the level left.
Test [7] concerns the target T3, Gastric triacylglycerol lipase (Canis lupus familiaris). The test can be described thus: Inhibition of recombinant dog gastric lipase preincubated for 1 hr at 25 degreeC relative to orlistat.
The target of test [8] is T4, Gastric triacylglycerol lipase (Rattus norvegicus) (UniProt P04634).
T4 sequence (whole entry): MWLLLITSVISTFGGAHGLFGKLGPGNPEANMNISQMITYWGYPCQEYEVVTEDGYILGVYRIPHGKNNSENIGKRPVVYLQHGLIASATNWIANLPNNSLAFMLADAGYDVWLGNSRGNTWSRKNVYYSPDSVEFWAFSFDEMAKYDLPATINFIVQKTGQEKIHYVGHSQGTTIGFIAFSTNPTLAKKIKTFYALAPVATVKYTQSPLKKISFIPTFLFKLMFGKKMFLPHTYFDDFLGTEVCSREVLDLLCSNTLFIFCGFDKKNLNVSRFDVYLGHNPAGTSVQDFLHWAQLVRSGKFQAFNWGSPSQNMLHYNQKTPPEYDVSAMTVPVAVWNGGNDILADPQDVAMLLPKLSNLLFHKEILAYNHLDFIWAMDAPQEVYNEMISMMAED
Kind of test: Inhibition of rat lingual lipase preincubated for 1 hr at 25 degreeC. Put shortly:
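Enzyme pre-incubated with inhibitor (DMSO stock) at fixed molar excess for 1 h at 25 °C without substrate: hCEH x_I=4 (1 mM NaTDC assay), RLL and DGL x_I=20 with 4 mM NaTDC, GPLRP2 x_I=2 with 2 mM NaTDC. Residual activity sampled at intervals by pH-stat on tributyrin emulsion at 37 °C; t1/2 taken at 50% residual activity. DMSO-only controls; at least triplicate.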

The target of test [9] is T2, Pancreatic triacylglycerol lipase (Sus scrofa). The test can be described thus: Inhibition of porcine pancreatic lipase assessed as lipolysis level at 4.1 mg/ml under duodenal phase at pH 6.5 using solid test meal measured at 90 mins (reference value: 45.4 +/- 1.4 %). On the set-up: scale not given: the % may be the effect or the level left.
The target is the same in test [10]. Kind of test: Inhibition of porcine pancreatic lipase at 400:1 molar excess compound concentration preincubated for 30 mins at 25 degreeC relative to control. The procedure, abridged:
as §1

Test [11] shares this target. Kind of test: Inhibition of porcine pancreatic lipase assessed as residual activity at 4.1 mg/ml under duodenal phase at pH 6.5 using liquid test meal measured after 30 to 90 mins relative to control. The note with it: time 30-90 min.
The target is the same in test [12]. The conditions noted are these: dose 4.9 mg/ml, time 30-90 min.

One may read the inhibition as the percentage by which the read-out fell short of the control. As to `O=c1oc(OCCOCc2ccccc2)nn1-c1cccc(Oc2ccccc2)c1`, the inhibition is 19.3% in [1], 5.6% in [2], 100% in [5] and 13.2% in [10]. In addition, the XI50 in test [3] was 1.42 molar excess; in test [4], above 400 molar excess; in test [8], 1.43 molar excess. Further, the values for the Activity in test [6], in test [9] and in test [11] were 55.3%, 33.7% and 94.4%, respectively. Also, the fold change (FC) in test [7] was 11.2.
As to `CCCCCCCCCCC[C@@H](C[C@@H]1OC(=O)[C@H]1CCCCCC)OC(=O)[C@@H](CC(C)C)NC=O`, the inhibition in test [1] came out at 91.5%; in test [12] it was 86.6%; in test [10], 93.1%. The results for the XI50 in test [3], in [4] and in [8] were 0.78 molar excess, 1.35 molar excess and 0.7 molar excess, respectively.
